Test results reported in PubChem BioAssay.
Inconclusive results are not listed.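 The calls were made as follows, unless noted: active = viability at or below 27.92% in each of two runs, the all-compound median minus 4 SD; inconclusive = no clear call, values can overlap the other calls; inactive = the rest.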

Key:
[1] = S. cerevisiae growth inhibition in permissive medium (OD615), pilot counter-assay for S. cerevisiae lifespan shortening project, permissive growth control (AID 705;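 active = growth inhibition above 25% in both replicates, a cutoff set 3 SD above the mean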); conditions: OD615, 24 h, at 10 µM, stronger effect = higher value
In short: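 Material: engineered DeaD yeast; Compound: one dose 10 µM, DMSO 0.25% final; Detection: absorbance (optical density) at 615 nm; Buffer or medium: permissive raffinose/galactose medium; Timing: 24 h exposure, 30 °C.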

[2] = S. cerevisiae growth inhibition in restrictive medium, OD615, pilot screen, restrictive growth control, yeast lifespan reduction project (AID 706;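 active = growth inhibition above a set limit, 3 SD over mean compound inhibition, in both replicates, cut at about 43% in these data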;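 also: modified DeaD lifespan yeast strain shifted to restrictive glucose medium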); conditions: OD615, 48 h, at 10 µM, stronger effect = higher value
In short: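 Buffer or medium: restrictive glucose medium (CSMM-D); test system: modified S. cerevisiae; doses: single dose of 10 µM compound final, 0.25% DMSO; schedule: 48 h compound exposure at 30 °C; detection: absorbance (optical density) measured at 615 nm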

[3] = doxorubicin toxicity protection in MRP-1 cells – H69AR cells, CellTiter-Glo, duplicate, MRP-1 activator project, pilot screen (AID 807;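 active = viability increase at or above a cutoff of the median across tested compounds plus 3 SD, cut at about 8.5% in these data, passing the limit was not always enough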;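 also: compound pretreatment 18-22 h then 72 h combined with doxorubicin; 0% = doxorubicin alone and 100% = vehicle without doxorubicin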); conditions: H69AR viability with doxorubicin, CellTiter-Glo luminescence; at 10 µM; stronger effect = higher value
[4] = viability of HCT116 without oncogenic beta-catenin – human colon tumor cells, pilot screen (AID 823;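 active = cell viability at or below a set limit in both duplicate runs, the limit being the all-compound median minus 4 SD, cut at about 23% in these data, passing the limit was not always enough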;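 also: 0% = wells killed by 20 µM Hyamine and 100% = untreated DMSO cell wells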); conditions: HCT116 beta-catenin knockout viability, CellTiter-Glo, 60 h; at 10 µM; stronger effect = lower value
[5] = viability of PTEN-null HCT116 cells – cell-based, HCT116 clonal line, CellTiter-Glo, pilot screen (AID 824); conditions: HCT116 PTEN-deleted viability, 60 h, at 10 µM, stronger effect = lower value;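 also: 0% = 20 µM Hyamine control and 100% = vehicle cell control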
[6] = RAM pathway blockade in budding yeast – dse1pr::URA3 reporter, 5-FOA selection, pilot screen (AID 869;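 active = inhibition over a set limit, the all-compound mean plus 3 SD, in both replicate runs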;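 also: 0% = DMSO wells with no growth and 100% = 10 µM 1-NA-PP1 with full growth; RAM network block rescues cells from 5-FOA so hits raise OD615 growth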); conditions: S. cerevisiae dse1pr::URA3 5-FOA growth, OD615, 2 d; at 10 µM; stronger effect = higher value; strain carries analog-sensitive mutant Cbk1 kinase
[7] = RAM signaling pathway blockade in yeast – S. cerevisiae, Pdr1DBD-CYC8 efflux-inhibited sensitized strain, primary screen (AID 1298;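 active = RAM network inhibition above 8.4% in each of two replicates, 3 SD over the compound average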;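 also: 0% = DMSO untreated cells without growth and 100% = 10 µM 1-NA-PP1 full growth; higher means more yeast growth rescued from 5-FOA killing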); conditions: S. cerevisiae cbk1-as DSE1-URA3 strain, 5-FOA growth OD615, 2 d; at 50 µM; stronger effect = higher value

CC(C)CC(NS(=O)(=O)c1ccc2c(c1)oc(=O)n2C)C(=O)N1CC=C(c2ccccc2)CC1 (stereo not given)
inactive: growth inhibition [1] -18.2% | growth inhibition [2] -14.5% | viability increase [3] -3.44% | viability [4] 85.9% | viability [5] 83.3% | inhibition [6] 0.535% | RAM network inhibition [7] 6.89%

O=C(O)CCC(=O)N1CCc2cc(S(=O)(=O)N3CC=C(c4ccccc4)CC3)ccc21
inactive: growth inhibition [1] 5.99% | growth inhibition [2] 4.92% | viability increase [3] -2.14% | viability [4] 104% | viability [5] 93.9% | inhibition [6] 3.79% | RAM network inhibition [7] 7.9%

Cc1ccc(NC2=CC(=O)CC(c3ccco3)C2)c(N)c1 (stereo not given)
inactive: growth inhibition [1] -4.58% | growth inhibition [2] 5.45% | viability increase [3] -4.41% | viability [4] 81.2% | viability [5] 86.5% | inhibition [6] 0.07% | RAM network inhibition [7] 2.43%

CC(=O)c1ccc(N2CCN(C(=O)c3cc4c(=O)n(C)c5ccccc5c4n3C)CC2)cc1
inactive: growth inhibition [1] -6.79% | growth inhibition [2] -16.3% | viability increase [3] -3.01% | viability [4] 96.5% | viability [5] 88.5% | inhibition [6] 1.98% | RAM network inhibition [7] 2.91%

COc1ccc(C(CNC(=O)C2CC(=O)N(Cc3ccc(C)cc3)C2)N(C)C)cc1 (stereo not given)
inactive: growth inhibition [1] -1.76% | growth inhibition [2] -7.34% | viability increase [3] -0.21% | viability [4] 96% | viability [5] 95.7% | inhibition [6] 1.3% | RAM network inhibition [7] 1.64%

COC(=O)/C=C(\C)NC(=O)c1cccs1
inactive: growth inhibition [1] -1.38% | growth inhibition [2] 4.05% | viability increase [3] 0.51% | viability [4] 101% | viability [5] 97.5% | inhibition [6] -0.705% | RAM network inhibition [7] 0.06%

CC(C)CC(/C(O)=C(\C#N)c1nc2ccccc2[nH]1)N1C(=O)c2ccccc2C1=O (stereo not given)
inactive: growth inhibition [1] -13.3% | growth inhibition [2] -18.9% | viability increase [3] -2.01% | viability [4] 82% | viability [5] 73.3% | inhibition [6] 3.05% | RAM network inhibition [7] 4.23%

COc1ccccc1OCCNC(=O)c1ccc(S(=O)(=O)N(C)C)cc1
inactive: growth inhibition [1] -3.92% | growth inhibition [2] 3.39% | viability increase [3] -1.91% | viability [4] 100% | viability [5] 91.9% | inhibition [6] -0.715% | RAM network inhibition [7] 2.71%

COC(=O)c1ccc(NC(=O)CSc2nnc(-c3ccncc3)n2N)cc1
inactive: growth inhibition [1] -4.88% | growth inhibition [2] -14.8% | viability increase [3] -1.74% | viability [4] 95.7% | viability [5] 97.4% | inhibition [6] 0.805% | RAM network inhibition [7] 0.26%

CCOc1ccc(N(CC(=O)Nc2ccc(OC)cc2)S(=O)(=O)c2c(C)noc2C)cc1
inactive: growth inhibition [1] -8.01% | growth inhibition [2] -2.61% | viability increase [3] -3.3% | viability [4] 83.5% | viability [5] 73.9% | inhibition [6] 3.53% | RAM network inhibition [7] 4.12%

CC(c1ccccc1)N1CC(C(=O)N2CCN(c3ccccc3)CC2)CC1=O (stereo not given)
inactive: growth inhibition [1] 0.43% | growth inhibition [2] 1.48% | viability increase [3] -1.1% | viability [4] 104% | viability [5] 101% | inhibition [6] 0.54% | RAM network inhibition [7] 4.4%

O=S(=O)(NCCSc1nnc(-c2ccco2)n1-c1ccccc1)c1ccccc1
inactive: growth inhibition [1] -14.1% | growth inhibition [2] -19.2% | viability increase [3] -3.53% | viability [4] 83.9% | viability [5] 87.1% | inhibition [6] 1.52% | RAM network inhibition [7] 6.44%

CCOC(=O)Cn1c(=O)oc2cc(S(=O)(=O)Nc3ccc(F)cc3)ccc21
inactive: growth inhibition [1] -7.54% | growth inhibition [2] -3.97% | viability increase [3] 0.5% | viability [4] 96.7% | viability [5] 106% | inhibition [6] 1.07% | RAM network inhibition [7] 7.5%

CCCC(NS(=O)(=O)c1ccc(Br)cc1)C(=O)O (stereo not given)
inactive: growth inhibition [1] -3.98% | growth inhibition [2] -0.42% | viability increase [3] -0.09% | viability [4] 104% | viability [5] 99.3% | inhibition [6] 0.57% | RAM network inhibition [7] 4.41%

Cc1ccc(-c2nc(CS(=O)CC(=O)NC3CCC(C)CC3)c(C)o2)cc1 (stereo not given)
inactive: growth inhibition [1] 2.73% | growth inhibition [2] 11.8% | viability increase [3] 1.29% | viability [4] 84.8% | viability [5] 94.8% | inhibition [6] 0.76% | RAM network inhibition [7] 2.42%
